# Assay outcomes (PubChem BioAssay)
# DNMT1 inh: DNMT1 (human) enzyme inhibition. inhibition (reported as % activation of signal), % at 10 µM. 360,000 tested, 0.83% active. DNMT1 molecular beacon, Hinp1I cleavage, fluorescence. P26358. AID 588458; in the data active = inhibition above about 50%
# STEP block: STEP (human) phosphatase inhibition. P54829. recombinant STEP, OMFP fluorogenic substrate, fluorescence. inhibition, % at 20 µM. 360,000 tested, 0.25% active. AID 588621;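 active = inhibition at 20 µM, scaled per plate between control wells, above about 37%, limit read from the data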;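 note: 0% = DMSO with enzyme and substrate and 100% = substrate only without enzyme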
#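 Material: STEP (striatal-enriched tyrosine phosphatase) enzyme, cell-free; Compound dosing: 20 µM single dose in 1% DMSO; Technique: fluorescence read at 480 nm ex / 540 nm em; Times: reaction 20 min, ambient temperature; Medium: 50 mM Bis-Tris pH 6.0 with 2.5 mM DTT and 0.005% Tween 20; Also added: OMFP at 25 µM.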
# Scp-1 inhibitor: blocks human Scp-1 phosphatase activity. 340,000 tested, 0.88% active. Q9GZU7. inhibition, % at 20 µM. Recombinant Scp1, phosphopeptide, malachite green phosphate absorbance. AID 493091;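 active = inhibition above about 50% at 20 µM, limit read from the data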;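 note: plate controls were DMSO wells with enzyme for no effect and wells lacking enzyme for full effect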
# Target sequence (Q9GZU7 76-261 limits assumed): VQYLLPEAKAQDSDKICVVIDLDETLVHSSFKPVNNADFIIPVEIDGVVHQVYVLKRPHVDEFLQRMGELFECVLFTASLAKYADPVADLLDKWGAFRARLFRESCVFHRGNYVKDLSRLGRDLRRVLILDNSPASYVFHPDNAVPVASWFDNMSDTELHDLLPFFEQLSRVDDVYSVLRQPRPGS
#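 Test system: SCP-1 catalytic domain; Buffer or medium: Acidic Tris acetate buffer with magnesium and detergent; Also added: Phosphorylated 17-residue peptide substrate; Compound: single 20 µM dose, 1% DMSO; Schedule: enzyme reaction 45 min at room temperature, colour 5 min, stabilisation 30 min; Signal: Phosphate-binding colour reagent, absorbance read at 630 nm.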
# LMPTP inh: blocks human LMPTP phosphatase; recombinant LMPTP-A, OMFP fluorogenic substrate, fluorescence intensity; AID 651560; 360,000 tested, 0.22% active; inhibition, % at 20 µM;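 active = compounds that cut the enzyme signal by at least half of the control window in the single-dose screen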;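 note: plate controls were DMSO wells with enzyme plus substrate for no effect and substrate without enzyme for full effect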
# Target sequence (P24666 whole entry, looked up): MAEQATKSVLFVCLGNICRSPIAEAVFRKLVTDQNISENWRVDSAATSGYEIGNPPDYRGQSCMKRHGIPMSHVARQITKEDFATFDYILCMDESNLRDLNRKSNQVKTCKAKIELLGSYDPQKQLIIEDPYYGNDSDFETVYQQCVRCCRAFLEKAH
#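 Buffer or medium: Bis-Tris pH 6.0, DTT, detergent; Assay system: LMPTP-A enzyme; Quantity: 0.625 nM enzyme; Detection: endpoint fluorescence intensity; Times: 50 min dark incubation at room temperature; Controls: substrate-only low control, DMSO enzyme-plus-substrate high control; Doses: single 20 µM dose; Read-out: percent inhibition versus substrate-only and uninhibited controls; Reagent: 400 µM OMFP.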
# SUMO1-SIM PPI: SUMO1-SIM interaction modulation; P63165; SUMO1 binding to a labelled peptide, TR-FRET, 1 h; inhibition, % at 20 µM; 360,000 tested, 0.33% active; AID 602429; in the data active = inhibition above about 37%
# Target sequence (P63165 whole entry, looked up): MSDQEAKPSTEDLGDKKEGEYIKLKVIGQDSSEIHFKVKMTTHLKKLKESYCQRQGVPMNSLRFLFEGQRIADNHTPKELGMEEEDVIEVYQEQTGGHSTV
# Casp6 inh: inhibitors of human caspase-6. 350,000 tested, 0.53% active. inhibition, % at 12.5 µM. purified caspase-6, Z-VEID-R110 cleavage fluorescence. P55212;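 active = mean inhibition across replicates at least about 35%, with every replicate also reaching that limit, limit read from the data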;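 note: 0% = median of neutral control wells and 100% = no fluorescence left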
# * marks the source's active call; other numbers are inactive results; . = no result given. The list is not random: actives were taken first. Their share in the collection is about 1.7%.
SMILES,DNMT1 inh,STEP block,Scp-1 inhibitor,LMPTP inh,SUMO1-SIM PPI,Casp6 inh
O=C(NN=C1CCCC1)c1[nH]c2ccc(Br)cc2c1-c1ccccc1,.,.,-4,.,.,-6
C#CCOCCOCCOCCNc1nc(N2CCN(C(=O)CCCCCCCCCCNC(=O)[C@H]([C@@H](C)CC)n3cc(CCCCN=C(N)N)nn3)CC2)nc(N2CCN(C(=O)CCCCCCCCCCNC(=O)[C@@H]([C@H](C)O)n3cc(C)nn3)CC2)n1,-108,6,35,9,86*,29
Cc1ccc(NC(=O)CSc2nc3ccccc3c3nc(CCc4c(C)n[nH]c4C)nn23)cc1F,-20,-13,-1,-2,43*,.
O=C1C=C(c2ccc3cc[nH]c3c2)C[C@@H](c2ccc3c(c2)OCO3)C1,12,0,67*,5,-7,.
O=c1oc(-c2ccc(O)c(O)c2)cc2cccc(O)c12,7,1,1,4,-19,29
CCn1nnc(-c2ccccc2NS(=O)(=O)c2ccc(S(=O)(=O)N(C)C3CCCCC3)cc2)n1,-2,1,-14,2,-2,.
COc1ccccc1Nc1ccc2c(O)cc(S(=O)(=O)O)cc2c1,95*,97*,82*,85*,92*,88*
CCCC[C@@H]1CNC(=O)C(=O)N1CC1CCCCC1,.,.,.,-1,2,0
CCCCn1c(NS(=O)(=O)c2ccccc2)c(S(=O)(=O)c2ccc(C)cc2)c2nc3ccccc3nc21,80*,2,-11,25,48*,98*
CCOC(=O)c1ccc(NC(=O)C2CC(O)CN2S(=O)(=O)c2ccc(C)cc2)cc1 (stereo unspecified),2,-2,-6,-1,42*,2
O=C1C(=O)c2ccc(-c3ccccc3)cc2-c2ccccc21,106*,34,-4,14,41*,.
Cc1ccc(-c2n[nH]c(=S)n2Cc2ccccc2)cc1,2,4,-7,0,0,.
C=CCn1c(-c2cccc(S(=O)(=O)N(CC)CC)c2)n[nH]c1=S,0,-3,7,-3,-1,1
CCS(=O)(=O)N1CCCCN2[C@H](C1)[C@H](c1ccc(-c3cccc(C#N)c3)cc1)[C@@H]2CO,.,.,.,.,.,-2
O=C(/C=C/CCc1ccc2c(c1)OCO2)N1CCCCC1,-2,1,7,-1,3,-5
CCCOc1ccc(Cl)cc1/C=C1/C(=O)ON=C1C,2,2,-7,1,-1,4
Cc1nnc(SCC(=O)N2CCCC(N3CCN(c4ccc(F)cc4)CC3)C2)o1 (stereo unspecified),0,0,-10,0,-2,1
CC(C)NC(=O)N(C)C[C@@H]1Oc2ccc(NC(=O)CCN3CCOCC3)cc2CC(=O)N([C@H](C)CO)C[C@@H]1C,.,.,.,.,.,-1
COc1ccc(NS(=O)(=O)c2ccc(C(=O)NCC3(N4CCOCC4)CCCCC3)cc2)cc1,-4,0,0,0,40*,0
NC(=O)/C(=C/c1ccco1)C(N)=S,5,7,-10,2,25,35*
CC1(C)C(=O)Nc2ccccc2N1C(=O)COC(=O)c1ccc([N+](=O)[O-])o1,-10,1,11,0,-32,47*
COc1cc(/C=C2\C(=O)N(c3cccc(C(=O)O)c3)N=C2C)ccc1OCc1ccccc1,19,3,.,3,35,5
Cc1c(/C=N\NC(=O)c2cccc(F)c2)cnn1C,4,2,-8,-2,0,-2
CC1=NOC(=O)/C1=C\c1ccc(-c2ccc(Cl)cc2Cl)o1,91*,3,9,7,53*,.
Cc1ccc(OCC(=O)NNC(=O)CCC(=O)Nc2ccc(C)cc2C)cc1,10,-6,32,1,-3,.
SMILES,DNMT1 inh,STEP block,Scp-1 inhibitor,LMPTP inh,SUMO1-SIM PPI,Casp6 inh
CCCNC(=O)[C@@H]1[C@@H](CO)[C@@H]2Cn3c(ccc(-c4ccccc4)c3=O)[C@@H]2N1CC1CC1,.,.,.,.,.,54*
CCOc1ccc(N2CSC3=C(C#N)C(c4ccco4)CC(=O)N3C2)cc1 (stereo unspecified),4,0,-4,-1,1,23
CCOC(=O)c1ccc(NC(=O)c2c(N)n(Cc3ccccc3)c(=O)[nH]c2=O)cc1,49,0,-3,-1,46*,.
COc1ccccc1/C=C/C(=O)NNC(=O)c1cc(C)oc1C,-2,-1,1,0,-9,1
Cc1nn(CCCC(=O)NCCc2ccccc2)c(=O)c2nn(-c3ccccc3)c(C)c12,2,2,7,-1,1,50*
CN(C)c1ccc(O)c2c1CC1CC3[C@@H](N(C)C)C(=O)C(C(N)=O)=C(O)[C@]3(O)C(=O)C1=C2O (stereo partly specified),90*,21,47,35,23,66*
COc1ccc(NC(=O)N(C)C[C@H]2Oc3c(NC(=O)c4cc(C)nn4C)cccc3C(=O)N([C@@H](C)CO)C[C@@H]2C)cc1,.,.,.,.,.,1
C[C@@H]1CN([C@H](C)CO)C(=O)c2cccc(NC(=O)c3nc4ccccc4s3)c2O[C@@H]1CN(C)Cc1ccc(-c2ccccc2)cc1,.,.,.,.,.,-3
O=C(Cc1ccccc1)NN1C(=O)/C(=C/c2ccc(C(=O)O)cc2)SC1=S,23,0,-7,0,-3,69*
CCn1cc(C(=O)O)c(=O)c2cc(F)c(N3CCN(C(=S)NC(=O)c4ccccc4F)CC3)cc21,0,2,-12,70*,-7,-4
COc1cc(/C=C2\C(=N)N3N=C(S(C)(=O)=O)SC3=NC2=O)cc(OC)c1OCCOc1ccccc1C,0,1,10,2,8,42*
O=S(=O)(c1ccc(F)c(Cl)c1)N1CCN(C/C=C/c2ccccc2)CC1,1,3,-2,2,41*,-1
COc1ccc2nc(C)cc(SCC(=O)Nc3c(C)cccc3C)c2c1,10,-1,3,13,-8,-1
S=c1[nH]cc(-c2ccccc2)n1-c1cccc(Cl)c1,1,1,11,-2,4,55*
COC(=O)c1ccc(N2C(c3cc(OC)cc(OC)c3)=Cc3ccc(OC)cc3C2CC(=O)c2ccco2)cc1 (stereo unspecified),.,.,.,2,-5,-2
CNC[C@@H]1Oc2ccc(NC(=O)CCN3CCOCC3)cc2CC(=O)N([C@@H](C)CO)C[C@@H]1C,.,.,.,.,.,-24
Cc1cccc(C)c1NC(=O)CN1C(=O)S/C(=C\c2cccn2C)C1=O,18,2,2,0,-2,.
CO[C@H]1CN(C)C(=O)c2cc(NC(=O)C3CCOCC3)ccc2OC[C@H](C)N(C)C[C@@H]1C,.,.,.,.,.,0
CC(C)CNC(=O)c1cccc2c(-c3ccc(F)c(F)c3)coc12,5,2,.,4,5,55*
CC(=O)Oc1cc2cccc(OC(C)=O)c(=O)c2c(OC(C)=O)c1OC(C)=O,59*,4,58*,30,-6,.
COC(=O)c1c(C)[nH]c(C(=O)NCc2ccco2)c1C,2,-4,-4,0,2,-4
NC(=S)NN=C1Cc2cccc3cccc1c23,6,2,8,53*,-1,2
Cc1cc(NS(=O)(=O)c2ccc(NC(=O)Cc3cccs3)cc2)no1,5,-2,-6,2,2,9
CN(Cc1ccco1)c1ncnc2ccc(-c3ccoc3)cc12,2,1,-2,5,6,39*
